Bioassay records deposited in PubChem by several laboratories.
In the library only some 2.1% were active in any assay of this set; here they are far more common.
APOBEC3G inh: APOBEC3G (human) deaminase inhibition. Q9HC16. recombinant A3G, ssDNA deamination FAM/TAMRA fluorescence. inhibition, % at 20 µM. actives 0.28% (n = 330,000);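 active means inhibition of at least 40% at 20 µM, with no more than 30% in the related APOBEC3A deaminase screen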;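 further: plate controls were DMSO wells with A3G for no effect and wells lacking A3G enzyme for full effect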
Target sequence (Q9HC16 whole entry, looked up): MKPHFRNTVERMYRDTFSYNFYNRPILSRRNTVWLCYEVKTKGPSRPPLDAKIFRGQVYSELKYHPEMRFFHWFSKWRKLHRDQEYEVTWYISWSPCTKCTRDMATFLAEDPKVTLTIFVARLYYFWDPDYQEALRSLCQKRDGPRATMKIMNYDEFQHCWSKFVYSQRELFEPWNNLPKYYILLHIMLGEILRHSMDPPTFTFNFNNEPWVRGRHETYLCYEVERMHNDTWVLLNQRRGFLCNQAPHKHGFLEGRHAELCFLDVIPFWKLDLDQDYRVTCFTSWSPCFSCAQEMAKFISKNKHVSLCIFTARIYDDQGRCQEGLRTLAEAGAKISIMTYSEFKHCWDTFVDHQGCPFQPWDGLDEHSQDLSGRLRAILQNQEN
Mot1-301 SUMO: SUMOylation pathway inhibition by Mot1-301 growth rescue; growth rescue, % at 18.8 µM; S. cerevisiae Mot1-301 growth rescue, ATP luminescence, 38.5C; percent above DMSO median, 100 means doubled; actives 1% (n = 320,000);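 active means every valid replicate shows activation above 250% relative to neutral control wells; inactive means the rest, any valid replicate at or below 250%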;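 further: OY570 slx delta 5 strain wells were the positive control but not used for scaling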
ASAP1 GAP inh: blocks human ASAP1-stimulated Arf1 GTP hydrolysis. GDP FP detection. inhibition, % at 16.5 µM. actives 0.19% (n = 360,000). AID 624377; in the data active means inhibition above about 25%;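 further: 0% = vehicle with enzyme and substrate and 100% = no enzyme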
ARFGAP1 inhibitor: inhibitors of rat ARFGAP1. Q62848. Arfgap1-stimulated ARF1 GTP hydrolysis, GDP FP detection. inhibition, % at 16.5 µM. actives 0.26% (n = 360,000). AID 651572;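 active means inhibition above a per-plate limit, mean inhibition of low control wells plus 3 SD, cut at about 25% in these data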;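 further: 0% = DMSO wells with enzyme and 100% = wells lacking Arfgap1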
Target sequence (Q62848 1-136 limits assumed): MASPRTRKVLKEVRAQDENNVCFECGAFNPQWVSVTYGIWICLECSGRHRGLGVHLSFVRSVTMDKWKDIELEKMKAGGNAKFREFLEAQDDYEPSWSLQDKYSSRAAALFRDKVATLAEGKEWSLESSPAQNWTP
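Material: truncated rat Arfgap1 GAP domain; Incubation: compound-enzyme preincubation 20 min, reaction 120 min, detection 60 min, 25 °C; Read-out: percent inhibition of Arfgap1-stimulated GTP hydrolysis; Technique: FP, GDP Alexa 633 tracer displaced from anti-GDP antibody, 620/688 nm; Controls: No-Arfgap1 wells (100%) versus DMSO full-reaction wells (0%); Replication: single well per compound.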
A3A deaminase: blocks human APOBEC3A ssDNA deamination; P31941; recombinant A3A, FAM/TAMRA ssDNA deamination fluorescence; inhibition, % at 20 µM; actives 0.41% (n = 330,000); AID 493011;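 active means at least 40% inhibition at 20 µM here, with at most 30% in a related deaminase screen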;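 further: plate controls were A3A with DMSO for no effect and wells lacking A3A enzyme for full effect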
Target sequence (P31941 whole entry, looked up): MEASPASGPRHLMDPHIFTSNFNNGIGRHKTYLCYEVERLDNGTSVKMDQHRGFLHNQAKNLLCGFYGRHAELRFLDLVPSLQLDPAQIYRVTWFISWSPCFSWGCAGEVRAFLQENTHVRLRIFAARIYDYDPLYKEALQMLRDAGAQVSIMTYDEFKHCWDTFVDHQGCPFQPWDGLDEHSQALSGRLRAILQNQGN
C2C12 statin: protects C2C12 myotubes from simvastatin toxicity; ATP luminescence, 48 h; scaled: DMSO 0, geranylgeraniol control 100; actives 0.78% (n = 330,000); rescue of ATP level, % at 7.49 µM;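 active means mean ATP rescue above about 67%, or every replicate alone reaching that limit, limit read from the data, passing the limit was not always enough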;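 further: myotubes were challenged with 10 µM simvastatin during compound exposure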
APOBEC3A confirm: APOBEC3A (human) deaminase inhibition, confirmed. shares compounds with A3A deaminase. recombinant A3A, ssDNA deaminase UDG fluorescence assay. inhibition, % at 20 µM. actives 63% (n = 1,400). AID 493151;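 active means inhibition reaching a set limit, 80% of the first screen's cutoff, at 20 µM in any replicate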;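 further: plate controls were DMSO wells with A3A for no effect and wells lacking A3A enzyme for full effect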
UDG ctr A3A: inhibits UDG, flagging false APOBEC3A inhibitors | 1,000 tested, under 10 active | UDG counterscreen, FAM/TAMRA uracil oligo fluorescence | shares compounds with A3A deaminase | inhibition, % at 20 µM; call rule not given here
* hit, by the source's call; x = not tested or not shown.

SMILES | APOBEC3G inh | Mot1-301 SUMO | ASAP1 GAP inh | ARFGAP1 inhibitor | A3A deaminase | C2C12 statin | APOBEC3A confirm | UDG ctr A3A
NCCOc1ccccc1-c1ccccc1 | -4.3 | -10.7 | -1.1 | -6.6 | -3.6 | 6.3 | x | x
CCOc1cc(C2C3=C(CC(C)(C)CC3=O)N(CCOC)C3=C2C(=O)CC(C)(C)C3)ccc1OC | 7.1 | 10.1 | 9.8 | 1.7 | 48.6* | -9.6 | 26.3 | x
CCOc1ccccc1NC(=S)N1CCN(c2ccc(OC)cc2)CC1 | -3.5 | 13.1 | -13.6 | 3.4 | 83.3* | 7.5 | -9.2 | -2.9
C[n+]1cc(-c2ccccc2)n2c1CCCCC2 | 8.7 | -15.9 | x | x | 53.3* | x | 67.0* | -2.6
CCOc1cc(-c2noc(CCC(=O)NCCc3ccccc3)n2)ccc1OC | -6.8 | 26.3 | -17.0 | 2.6 | -2.4 | 18.2 | x | x
C[C@@H]1CN([C@@H](C)CO)C(=O)c2cc(NC(=O)c3ccccc3)ccc2O[C@@H](C)CCCCO[C@@H]1CN(C)Cc1ccncc1 | x | x | x | x | x | 15.2 | x | x
O=C(NCC1COc2ccccc2O1)c1cc(S(=O)(=O)N2CCOCC2)c(Cl)cc1Cl (centres undefined) | 4.3 | x | -4.7 | 0.8 | 41.9* | -0.5 | 0.5 | x
O=C(O)c1cc(O)c2c(c1)C(=O)c1cc(O)cc(O)c1C2=O | 28.0 | 6.4 | -1.3 | -2.8 | 67.3* | 5.8 | 59.0* | -0.1
CC1=CC(C)(C)[N+](C)=CN1c1ccccc1 | 15.3 | -3.8 | 5.8 | 3.1 | 57.4* | x | 70.4* | 4.2
O=C(O)c1cc2nc(-c3cccs3)cc(C(F)(F)F)n2n1 | -11.6 | -4.0 | -3.6 | 0.8 | 74.4* | -2.9 | 49.6* | -3.5
COCC(=O)Nc1ccc2c(c1)C(=O)N(C)C[C@H](OC)[C@H](C)CN(CCC(F)(F)F)[C@H](C)CO2 | x | x | x | x | x | 1.3 | x | x
CCOc1cc(C2C3=C(CC(C)(C)CC3=O)N(CCCOC)C3=C2C(=O)CC(C)(C)C3)ccc1OC | 4.7 | 148.2 | -3.7 | -3.8 | 0.9 | -5.6 | x | x
Nc1ccc2nc(SCC(=O)Nc3ccc(N4CCOCC4)c(Cl)c3)sc2c1 | 13.5 | -6.5 | -6.3 | 9.1 | 41.3* | x | 54.8* | -2.4
COCCN(CCOC)Cc1c(O)ccc2c1O/C(=C\c1ccco1)C2=O | 14.0 | -10.1 | -11.3 | 10.3 | 56.4* | -8.2 | 26.6* | 2.0
COCCN(CC(=O)Nc1cccc(C)c1C)C(=O)CN1C(=O)NC2(CCCCC2)C1=O | 5.9 | -1.0 | -6.5 | 3.9 | 41.2* | -6.5 | 49.5* | 0.9
COC(=O)c1ccc(CSc2nc3cc(Cl)ccc3s2)o1 | -0.1 | 9.2 | 7.4 | -9.4 | -2.4 | 5.0 | x | x
CC1CC(OCC(O)C[N+]2(C)CCOCC2)CC(C)(C)C1 (centres undefined) | 17.9 | -8.2 | -5.6 | 1.0 | 62.1* | x | 69.4* | 3.7
CC(=O)N(C)C[C@@H]1Oc2cc(-c3cccc(F)c3)ccc2S(=O)(=O)N([C@@H](C)CO)C[C@H]1C | x | x | x | x | x | 16.6 | x | x
COc1ccc(CCCC(=O)NC2CCCCC2C)c(C)c1 (centres undefined) | 29.3 | 10.7 | 4.8 | -3.2 | 70.7* | -0.7 | 70.8* | 2.8
COc1cc(/C=C(\C#N)c2nc3ccccc3[nH]2)cc(Br)c1OCc1ccc(F)cc1 | -2.5 | 4.0 | -0.8 | -3.5 | -1.3 | -15.5 | x | x
COCC(=O)N1C[C@@H]2[C@H](c3ccccc31)[C@@H](CO)N2C(=O)c1ccccc1F | x | x | x | x | x | 14.3 | x | x
COCCn1c(N)c(N(Cc2ccccc2)C(=O)C2=COCCO2)c(=O)[nH]c1=O | 18.2 | 18.0 | -4.3 | 1.8 | 48.8* | -1.2 | 20.9 | x
CO[C@H]1CN(C)C(=O)c2ccc(NC(=O)NC(C)C)cc2OC[C@@H](C)N(C(=O)CC2CC2)C[C@@H]1C | x | x | x | x | x | 4.6 | x | x
COC(=O)c1nc(-n2nc(C)cc2C)ccc1Cl | -6.8 | x | -4.6 | 0.1 | 1.8 | 9.7 | x | x
CCCc1n(CC(O)COCc2ccccc2)c2ccccc2[n+]1C (centres undefined) | 8.1 | -9.6 | -0.6 | 1.6 | 58.0* | x | 68.6* | -2.0
SMILES | APOBEC3G inh | Mot1-301 SUMO | ASAP1 GAP inh | ARFGAP1 inhibitor | A3A deaminase | C2C12 statin | APOBEC3A confirm | UDG ctr A3A
CC(C)(C)c1ccc(NC(=O)C2=CN3CCS(=O)(=O)N=C3C=C2)cc1 | 9.4 | 16.3 | -9.8 | 4.0 | 51.2* | -11.3 | 70.7* | -4.1
C[n+]1ccc(/C=C/c2ccccc2O)c2ccccc21 | 11.5 | -11.4 | 1.7 | -7.3 | 64.4* | x | 65.2* | -0.5
Cc1ccc2nc(SCC(=O)Nc3ccc(C)c(Cl)c3)nc(=O)n2c1 | -7.3 | 12.7 | 0.2 | 20.1 | -2.5 | x | x | x
CC1CC(OCC(O)CN2CCOCC2)CC(C)(C)C1 (centres undefined) | -0.3 | 43.4 | -6.2 | 0.1 | 4.2 | -7.0 | x | x
CCC(=O)Nc1ccc2nc(SCC(=O)N3CCOCC3)sc2c1 | -6.7 | 59.0 | 0.8 | 0.8 | -2.9 | x | x | x
O=C(C1CCCCC1)N1C[C@@H]2[C@H](c3ccccc31)[C@@H](CO)N2C(=O)c1ccccc1 | x | x | x | x | x | 1.9 | x | x
CC(C)CC(C(=O)Nc1cccc(O)c1)N1C(=O)c2ccccc2C1=O (centres undefined) | -9.0 | 14.3 | -3.8 | -5.2 | -7.1 | 15.2 | x | x
N=C1/C(=C/c2ccco2)C(=O)N=C2SC(CC(=O)N3CCCC3)=NN12 | 27.3 | -8.1 | 0.8 | 9.0 | 51.4* | -0.2 | 42.3* | 1.2
COc1ccc(CC(=O)N2CCCC(C)C2)cc1 (centres undefined) | -2.6 | -10.1 | 0.5 | 0.0 | -3.6 | x | x | x
C[N+]1(C2CCC3CCCC2C3O)CCCC1 (centres undefined) | 9.9 | 4.2 | -5.8 | -4.6 | 59.1* | x | 73.8* | -0.5
COc1cccc(CN(C)C[C@H]2OCc3ccccc3-c3ccccc3C(=O)N([C@H](C)CO)C[C@@H]2C)c1 | x | x | x | x | x | -16.3 | x | x
Cc1ccc(S(=O)(=O)N(CC(=O)O)Cc2ccco2)cc1 | 12.3 | -3.5 | 5.0 | 13.7 | 51.6* | x | 56.3* | 0.9
CCCC(=O)Nc1ccc2nc(SCC(=O)Nc3ccc(N4CCOCC4)c(Cl)c3)sc2c1 | 12.2 | 22.8 | 9.2 | 0.8 | 63.5* | -7.7 | 46.1* | -3.0
CCCN1[C@@H]2c3ccc(-c4cccnc4)c(=O)n3C[C@H]1[C@H](CO)[C@H]2C(=O)NCCc1cn(C)cn1 | x | x | x | x | x | -7.5 | x | x
CC(C)NC(=O)c1cc2c(C(F)(F)F)nn(C)c2s1 | -0.5 | 32.0 | 5.1 | 11.5 | -4.2 | x | x | x
CCNC(=O)Cn1cc(C#N)c2ccccc21 | 19.6 | -3.6 | -2.1 | 8.2 | 53.5* | 92.6* | 11.1 | x
